The record followed here is ChEMBL document CHEMBL1130063, “Design and synthesis of potent antitumor 5,4'-diaminoflavone derivatives based on metabolic considerations” (J Med Chem, 1997).

Assay [1] relates to MCF7. As to the kind of experiment: Growth-Inhibitory activity against MCF-7 Cells in the presence of S-9 Mix. Type of assay: functional, cell-based. The note with it: Homo sapiens. An outline of the steps: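 MCF-7 cells were exposed to compound for 6 days and counted with a microcell counter. S-9 mix was in the medium at 0.125% of a 30% S-9 mix solution. That solution was made from rat liver S-9, glucose 6-phosphate, β-NADPH, 20 mM HEPES, 50 mM MgCl2, 330 mM KCl and water.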

Assay [2] concerns MCF7. Description: Growth-Inhibitory activity against MCF-7 Cells in the absence of S-9 Mix. In kind it is functional, cell-based, Homo sapiens. An outline of the steps:
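MCF-7 cells were exposed to compound for 6 days in medium without S-9 mix, and cells were counted with a microcell counter.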

In assay [3] the test system is T47D. Description: In vitro Growth Inhibitory activity against T-47D Human breast cancer cell line. In kind it is functional, cell-based. The gist of the method:
(§1)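 Cells were grown in RPMI 1640 with 10% FBS. Seeding per well was 3 × 10^3 for T-47D and OVCAR-3, and 1.5 × 10^3 for MKN-28 and PSN-1. Compound exposure lasted 6 days, and cells were counted with a microcell counter.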

Assay [4] has as its system WiDr. As to the kind of experiment: In vitro Growth Inhibitory activity against WiDr Human colon cancer cell line. Type of assay: functional, cell-based. The gist of the method:
(§2)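 Cells were grown with 10% FBS. Seeding per well was 3 × 10^3 for Ishikawa, 5 × 10^3 for Hep-G2, 2.5 × 10^3 for WiDr and 1.5 × 10^3 for ACHN. Exposure lasted 6 days, followed by microcell-counter cell counts.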

The test system of assay [5] is MKN-28. As to the kind of experiment: In vitro Growth Inhibitory activity against MKN Human stomach cancer cell line. Type of assay: functional, cell-based. An outline of the steps: as §1
Assay [6] concerns MDA-MB-453. As to the kind of experiment: In vitro Growth Inhibitory activity against MD-453 Human breast cancer cell line. In kind it is functional, cell-based. An outline of the steps:
(§3)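 Each cell line was treated for 6 days, and growth was read by counting cells with a microcell counter.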

Assay [7] has as its system HepG2. Description: In vitro Growth Inhibitory activity against HepG2 Human liver cancer cell line. In kind it is functional, cell-based. An outline of the steps:
as §2

In assay [8] the test system is OVCAR-3. Description: In vitro Growth Inhibitory activity against OVCAR-3 Human ovarian cancer cell line. Type of assay: functional, cell-based. An outline of the steps:
as §1

The test system of assay [9] is PSN1. Description: In vitro Growth Inhibitory activity against PSN-1 Human pancreas cancer cell line. In kind it is functional, cell-based. The gist of the method: as §1
The test system of assay [10] is A-431. As to the kind of experiment: In vitro Growth Inhibitory activity against A431 Human vulva cancer cell line. Type of assay: functional, cell-based. An outline of the steps: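 A431 was seeded at 1.5 × 10^3 cells/well in Dulbecco's modified Eagle's medium with FBS, treated for 6 days, and counted with a microcell counter.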
In assay [11] the test system is SK-BR-3. As to the kind of experiment: In vitro Growth Inhibitory activity against SK-BR-3 Human breast cancer cell line. In kind it is functional, cell-based. An outline of the steps:
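SK-BR-3 was seeded at 1 × 10^4 cells/well in McCoy's 5a with 10% FBS, treated for 6 days, and counted with a microcell counter.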

Assay [12] concerns ACHN. As to the kind of experiment: In vitro Growth Inhibitory activity against ACHN Human kidney cancer cell line. Type of assay: functional, cell-based. An outline of the steps:
as §2

For assay [13], the system named is MCF7. As to the kind of experiment: In vitro Growth Inhibitory activity against MCF-7 Human breast cancer cell line. In kind it is functional, cell-based. The gist of the method:
as §3

Assay [14] deals with Ishikawa. Description: In vitro Growth Inhibitory activity against Ishikawa Human endometrial cancer cell line. In kind it is functional, cell-based. An outline of the steps: as §2
For assay [15], the system named is A2780. As to the kind of experiment: In vitro Growth Inhibitory activity against A2780 Human ovarian cancer cell line. In kind it is functional, cell-based. An outline of the steps: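 A2780 was seeded at 1 × 10^3 cells/well in RPMI 1640 with 5% FBS, exposed to compound for 6 days, and counted with a microcell counter.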

As to `Nc1ccc(-c2cc(=O)c3c(N)ccc(Cl)c3o2)cc1`, the IC50 – broadly, the concentration that gives 50% inhibition – amounted to 250 nM in assay [1] and 9.8 nM in assay [2] (Homo sapiens, MCF7).

In the case of `Nc1ccc(-c2cc(=O)c3c(N)ccc(O)c3o2)cc1`, the IC50 in [1] worked out at 16000 nM; in [2] (Homo sapiens, MCF7), 5300 nM.

Compound `Nc1ccc(-c2cc(=O)c3c(N)c(Br)cc(Br)c3o2)cc1` showed an IC50 in assay [2] (Homo sapiens, MCF7) of 6300 nM.

Take `Nc1ccc(-c2cc(=O)c3c(N)ccc(F)c3o2)cc1`: the IC50 came out at 170 nM in assay [1] and 6.9 nM in assay [2] (Homo sapiens, MCF7).

`COc1ccc(N)c2c(=O)cc(-c3ccc(N)cc3)oc12`: the IC50 in assay [2] (Homo sapiens, MCF7) stood at 21000 nM; in [2] (mcf7), 19000 nM.

As for `Nc1ccc(-c2cc(=O)c3c(N)c(F)cc(F)c3o2)cc1F`, the IC50 was 31 nM in assay [3]; over 1000 nM in [4]; over 1000 nM in assay [5]; over 1000 nM in [6]; 2.8 nM in assay [7]; 14 nM in assay [8]. Moreover, the concentration for half-maximal inhibition (IC50) was over 1000 nM in assay [9]; over 1000 nM in assay [10]; 2.5 nM in [11]; over 1000 nM in [12]; 1.2 nM in assay [13]; 13 nM in [14]. Also, the IC50 was determined as 25 nM in assay [1]; 1.2 nM in assay [2] (Homo sapiens, MCF7); 1.3 nM in assay [15].

For the compound `Cc1ccc(N)c2c(=O)cc(-c3ccc(N)c(F)c3)oc12`, the IC50 in [1] is 180 nM; in assay [2] (Homo sapiens, MCF7) it was 15 nM.

As for `Nc1ccc(-c2cc(=O)c3c(N)c(Cl)ccc3o2)cc1`, the IC50 was over 10000 nM in assay [1] and 3.9 nM in assay [2] (Homo sapiens, MCF7).

In the case of `Nc1ccc(-c2cc(=O)c3c(N)c(F)ccc3o2)cc1`, the 50% inhibitory concentration (IC50) worked out at 130 nM in [1] and 4.4 nM in [2] (Homo sapiens, MCF7).

For `Nc1ccc(-c2cc(=O)c3c(N)cccc3o2)cc1`, the IC50 came to 210 nM in assay [1] and 7.3 nM in assay [2] (Homo sapiens, MCF7).

On to `Nc1ccc(-c2cc(=O)c3c(N)c(Cl)cc(Cl)c3o2)cc1`, for which the IC50 in assay [1] amounted to 610 nM; in assay [2] (Homo sapiens, MCF7), 53 nM.

Turning to `Nc1c(F)cc(-c2cc(=O)c3c(N)c(F)cc(F)c3o2)cc1F`, the half-inhibitory concentration (IC50) in assay [1] was found to be 89 nM; in [2] (Homo sapiens, MCF7), 4 nM.

Take `Cc1cc(C)c2oc(-c3ccc(N)c(F)c3)cc(=O)c2c1N`: the IC50 in [1] was determined as 110 nM; in assay [2] (Homo sapiens, MCF7), 36 nM.

On to `Nc1ccc(-c2cc(=O)c3c(N)c(F)cc(F)c3o2)cc1`, for which the IC50 is 46 nM in assay [1] and 6 nM in [2] (Homo sapiens, MCF7).
